Test [1] deals with Histamine H3 receptor (Cavia porcellus, UniProt Q9JI35). The test can be described thus: Binding affinity against Histamine H3 receptor. The gist of the method:
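H3 receptor binding Ki values are the mean of two independent experiments, with errors given as the range from the mean.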

For test [2], the target named is Histamine H1 receptor (Cavia porcellus, UniProt P31389). The test can be described thus: Binding affinity against H1 receptor.
The target of test [3] is Histamine H3 receptor (Cavia porcellus) (UniProt Q9JI35). The settings on record: Ileum, 1 uM.
Chain of Histamine H3 receptor (Cavia porcellus) (Q9JI35 whole entry): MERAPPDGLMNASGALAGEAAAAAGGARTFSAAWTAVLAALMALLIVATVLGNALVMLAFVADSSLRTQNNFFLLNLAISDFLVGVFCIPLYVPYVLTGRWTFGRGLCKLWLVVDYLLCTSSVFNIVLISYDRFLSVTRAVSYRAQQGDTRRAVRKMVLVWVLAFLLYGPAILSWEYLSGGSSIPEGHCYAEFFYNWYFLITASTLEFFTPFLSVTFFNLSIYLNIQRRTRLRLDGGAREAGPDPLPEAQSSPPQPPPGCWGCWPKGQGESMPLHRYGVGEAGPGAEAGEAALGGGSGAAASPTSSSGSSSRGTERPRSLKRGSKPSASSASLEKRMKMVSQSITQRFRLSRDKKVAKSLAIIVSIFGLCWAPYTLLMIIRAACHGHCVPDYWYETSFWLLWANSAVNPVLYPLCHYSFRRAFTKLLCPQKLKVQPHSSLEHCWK
Test [4] concerns the target Histamine H1 receptor (Cavia porcellus) (UniProt P31389). The settings on record: Ileum, 10 uM.
Test [5] concerns the target Histamine H3 receptor (Cavia porcellus) (UniProt Q9JI35). To be noted: Ileum.
The test system of test [6] is Cavia porcellus. The test is described as follows: Effective dose was tested in vivo for 50% inhibition by an electrically induced CNS hypertension model after iv administration. The format is functional. The gist of the method: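 H3 agonist activity was measured in a CNS hypertension model with intravenous dosing. Values are ED50 in mg/kg, or % of the activity of the reference H3 agonist at 0.3 mg/kg.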

Test [7] relates to Cavia porcellus. The test can be described thus: Effective dose was tested in vivo for 50% inhibition by an H1 histamine-mediated bronchospasm after iv administration in guinea pig. Type of test: functional. To be noted: Bronchiole. The gist of the method: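 Given intravenously and measured in an H1 histamine-mediated bronchospasm model. Value is expressed as ED50 in mg/kg.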

The target of test [8] is Histamine H1 receptor (Cavia porcellus) (UniProt P31389). The settings on record: Ileum.
Chain of Histamine H1 receptor (Cavia porcellus) (P31389 whole entry): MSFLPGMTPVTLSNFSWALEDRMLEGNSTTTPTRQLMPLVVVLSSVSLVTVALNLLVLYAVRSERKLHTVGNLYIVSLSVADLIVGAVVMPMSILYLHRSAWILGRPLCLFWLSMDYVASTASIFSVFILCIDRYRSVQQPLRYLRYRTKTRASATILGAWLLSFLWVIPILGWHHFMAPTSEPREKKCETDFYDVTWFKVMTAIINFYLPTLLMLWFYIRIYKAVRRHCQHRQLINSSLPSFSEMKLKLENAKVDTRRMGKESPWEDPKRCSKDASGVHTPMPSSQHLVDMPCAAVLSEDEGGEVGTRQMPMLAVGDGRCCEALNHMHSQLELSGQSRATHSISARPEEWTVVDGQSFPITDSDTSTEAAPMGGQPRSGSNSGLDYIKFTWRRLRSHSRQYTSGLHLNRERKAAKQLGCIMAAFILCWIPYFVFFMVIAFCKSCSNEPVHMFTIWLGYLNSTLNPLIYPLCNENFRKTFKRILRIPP
Test [9] deals with Cavia porcellus. The test can be described thus: Effective dose was tested in vivo for 50% inhibition by an H1 histamine-mediated bronchospasm in guinea pig. To be noted: Bronchiole. The format is functional.

SMILES strings stand for the structures. The source made the active and inactive calls. The calls are words filed in the database; no cut-off is given here.

Chain of Histamine H1 receptor (P31389 whole entry): as above
Chain of Histamine H3 receptor (Q9JI35 whole entry): as the sequence (Q9JI35 whole entry) above

As to `C[C@@]1(N)CCCC[C@@H]1c1cnc[nH]1` (racemic), the Ki – broadly, the equilibrium dissociation constant of an inhibitor or competing ligand from its target – in [1] was greater than 2000 nM.

With `C[C@H]1NCC[C@@H]1c1c[nH]cn1` (racemic), the Ki in test [1] was found to be 8.7 nM.

Regarding `C[C@@H]1NCC[C@H]1c1c[nH]cn1`, the Ki in test [1] was 33 nM; in [2] it was greater than 10000 nM. The pD2 result in [3] was “inactive”.

With `C[C@@H](N)[C@@H](C)c1c[nH]cn1` (racemic), the Ki in test [1] came to 11 nM.

`C[C@H](c1c[nH]cn1)[C@@H](C)N` (racemic): the Ki in test [1] came out at 0.8 nM.

`C[C@]1(N)CCCC[C@@H]1c1c[nH]cn1` (racemic): the Ki in test [1] is greater than 2000 nM.

Compound `N[C@H]1CCC[C@@H]1c1cnc[nH]1` (racemic) gave a Ki in test [1] of 740 nM.

On to `C[C@H]1NCC[C@@H]1c1c[nH]cn1` [listing 1 of 2 here], for which, in test [4], the pD2 result is “inactive”. The compound also returned a pD2 in [5] of 7.1.

In the case of `C[C@@H](N)Cc1c[nH]cn1`, the ED50 (as a rule, the dose at which the effect has come halfway, by size or by number of responders) in test [6] turned out to be 0.1 mg/kg; in test [7] it was 1.7 mg/kg. For the same compound, the Ki was 1.5 nM in test [1] and greater than 10000 nM in test [2]. In addition, the pD2 in test [8] stood at 5.4; in [5], 8.2.

Take `C[C@H]1NCC[C@@H]1c1c[nH]cn1` [listing 2 of 2 here]: the ED50 was greater than 100 mg/kg in test [9] and 0.18 mg/kg in test [6]. The Ki in test [1] is 2.8 nM; in test [2] it was greater than 10000 nM.

For the origin of these results see ChEMBL document CHEMBL1128351, “A novel pyrrolidine analog of histamine as a potent, highly selective histamine H3 receptor agonist” (J Med Chem, 1995).
